Legend:
[1] = molecular target: T1, Tyrosine-protein phosphatase non-receptor type 1 (Homo sapiens, UniProt P18031); test: Inhibition of PTP1B
T1 sequence (P18031 whole entry): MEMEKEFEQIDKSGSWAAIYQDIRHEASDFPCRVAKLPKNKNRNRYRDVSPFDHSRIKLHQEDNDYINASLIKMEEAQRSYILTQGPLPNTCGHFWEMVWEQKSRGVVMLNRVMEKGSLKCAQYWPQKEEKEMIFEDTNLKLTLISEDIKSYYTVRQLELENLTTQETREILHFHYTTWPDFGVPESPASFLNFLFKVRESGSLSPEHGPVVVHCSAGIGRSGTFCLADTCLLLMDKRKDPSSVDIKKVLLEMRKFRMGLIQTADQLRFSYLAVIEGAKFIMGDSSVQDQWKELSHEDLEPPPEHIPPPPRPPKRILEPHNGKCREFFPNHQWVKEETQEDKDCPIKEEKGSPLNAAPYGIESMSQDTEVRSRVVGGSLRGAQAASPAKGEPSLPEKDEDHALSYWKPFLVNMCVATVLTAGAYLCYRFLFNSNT
Method in brief: (§1)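 Medium: 10% DMSO, 1 mM EDTA, 50 mM NaCl, 50 mM 3,3-dimethylglutarate, pH 7.0. Initial rates taken as absorbance at 420 nm from 30 to 150 s after mixing. IC50 derived from percent inhibition.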

[2] = molecular target: T2, Tyrosine-protein phosphatase non-receptor type 2 (Homo sapiens, UniProt P17706); test: Inhibition of TCPTP; method in brief: as §1
T2 sequence (P17706 whole entry): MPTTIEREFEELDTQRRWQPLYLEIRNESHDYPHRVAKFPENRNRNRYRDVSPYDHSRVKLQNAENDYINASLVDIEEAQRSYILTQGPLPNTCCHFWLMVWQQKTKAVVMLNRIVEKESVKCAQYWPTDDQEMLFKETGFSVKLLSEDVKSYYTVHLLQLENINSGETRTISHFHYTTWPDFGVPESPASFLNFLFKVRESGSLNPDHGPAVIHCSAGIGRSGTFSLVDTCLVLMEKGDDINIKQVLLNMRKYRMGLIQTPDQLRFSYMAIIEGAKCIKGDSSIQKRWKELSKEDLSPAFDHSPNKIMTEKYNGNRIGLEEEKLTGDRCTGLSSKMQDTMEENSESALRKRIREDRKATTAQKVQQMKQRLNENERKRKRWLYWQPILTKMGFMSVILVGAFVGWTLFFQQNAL

[3] = molecular target: T3, Tyrosine-protein phosphatase non-receptor type 7 (Homo sapiens, UniProt P35236); test: Inhibition of HePTP
T3 sequence (P35236 whole entry): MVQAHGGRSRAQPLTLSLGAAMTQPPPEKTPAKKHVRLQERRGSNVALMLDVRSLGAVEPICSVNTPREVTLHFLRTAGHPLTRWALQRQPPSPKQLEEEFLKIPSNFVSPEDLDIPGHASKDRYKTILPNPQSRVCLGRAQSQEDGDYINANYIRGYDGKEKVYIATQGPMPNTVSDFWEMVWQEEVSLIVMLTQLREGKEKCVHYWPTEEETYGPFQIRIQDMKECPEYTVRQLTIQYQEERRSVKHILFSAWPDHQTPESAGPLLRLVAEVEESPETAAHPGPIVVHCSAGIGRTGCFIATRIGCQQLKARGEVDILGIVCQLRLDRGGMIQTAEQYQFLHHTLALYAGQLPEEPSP
Method in brief: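 HePTP assayed with 4-methylumbelliferyl phosphate at 174 μM (its measured Km) at 25 °C in 10% DMSO, 1 mM EDTA, 50 mM NaCl, 50 mM 3,3-dimethylglutarate, pH 7.0. Initial rates read as fluorescence (ex 340, em 460 nm) from 0 to 150 s after mixing. IC50 derived from percent inhibition.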

[4] = molecular target: Secreted effector protein (Yersinia pestis, UniProt O68720); test: Inhibition of Yersinia pestis YOpH
Secreted effector protein, sequence (O68720 whole entry): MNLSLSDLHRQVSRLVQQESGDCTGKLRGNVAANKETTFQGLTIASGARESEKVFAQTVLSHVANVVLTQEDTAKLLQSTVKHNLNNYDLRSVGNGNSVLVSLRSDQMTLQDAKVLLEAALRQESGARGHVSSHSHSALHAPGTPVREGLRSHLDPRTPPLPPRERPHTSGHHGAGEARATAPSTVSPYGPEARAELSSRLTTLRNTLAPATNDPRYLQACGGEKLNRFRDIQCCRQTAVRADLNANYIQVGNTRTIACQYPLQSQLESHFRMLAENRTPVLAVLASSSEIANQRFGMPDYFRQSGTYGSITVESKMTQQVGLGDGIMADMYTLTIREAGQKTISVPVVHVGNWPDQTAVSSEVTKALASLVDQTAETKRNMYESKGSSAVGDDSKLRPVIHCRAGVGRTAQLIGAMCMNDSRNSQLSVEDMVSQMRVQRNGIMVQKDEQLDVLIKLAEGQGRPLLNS
Method in brief: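 Phosphatase activity was read at 25 °C with p-NPP at its Km (1.7 mM). The buffer was 50 mM 3,3-dimethylglutarate pH 7.0 with 50 mM NaCl, 1 mM EDTA and 10% DMSO. Initial rates came from hydrolysis at 420 nm, 30 to 150 s after mixing. Percent inhibition was measured and IC50 values were calculated from it.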

[5] = Selectivity ratio of IC50 for TCPTP to IC50 for PTP1B

SMILES	IC50 [1] [nM]	IC50 [2] [nM]	IC50 [3] [nM]	IC50 [4] [nM]	Ratio IC50 [5]
O=C(O)C(=O)c1ccc(OCc2ccc(COc3ccc(C(=O)C(=O)O)cc3)c(C(=O)Nc3ccc(Oc4ccc(SC(F)(F)F)cc4)cc3)c2)cc1	1600	4000	53000	50	
CSc1ccc(Oc2ccc(NC(=O)c3cc(COc4ccc(C(=O)C(=O)O)cc4)ccc3COc3ccc(C(=O)C(=O)O)cc3)cc2)cc1				110	
CCCCc1ccc(Oc2ccc(NC(=O)c3cc(COc4ccc(C(=O)C(=O)O)cc4)ccc3COc3ccc(C(=O)C(=O)O)cc3)cc2)cc1				200	
COc1ccc(Oc2ccc(NC(=O)c3cc(COc4ccc(C(=O)C(=O)O)cc4)ccc3COc3ccc(C(=O)C(=O)O)cc3)cc2)cc1				1100	
O=C(O)C(=O)c1ccc(OCc2ccc(COc3ccc(C(=O)C(=O)O)cc3)c(C(=O)Nc3ccc(Oc4cccc(F)c4)cc3)c2)cc1				220	
O=C(O)C(=O)c1ccc(OCc2ccc(COc3ccc(C(=O)C(=O)O)cc3)c(C(=O)Nc3ccc(Oc4ccc(F)cc4)cc3)c2)cc1				110	
CCc1ccc(Oc2ccc(NC(=O)c3cc(COc4ccc(C(=O)C(=O)O)cc4)ccc3COc3ccc(C(=O)C(=O)O)cc3)cc2)cc1	490	3500	52000	70	
O=C(O)C(=O)c1ccc(OCc2ccc(COc3ccc(C(=O)C(=O)O)cc3)c(C(=O)Nc3ccc(Oc4ccccc4)cc3)c2)cc1				240	< 2
CCCCCCc1ccc(Oc2ccc(NC(=O)c3cc(COc4ccc(C(=O)C(=O)O)cc4)ccc3COc3ccc(C(=O)C(=O)O)cc3)cc2)cc1	1200	2300	28000	90	
Cc1ccccc1Oc1ccc(NC(=O)c2cc(COc3ccc(C(=O)C(=O)O)cc3)ccc2COc2ccc(C(=O)C(=O)O)cc2)cc1				230	
O=C(O)C(=O)c1ccc(OCc2ccc(COc3ccc(C(=O)C(=O)O)cc3)c(C(=O)Nc3ccc(Oc4ccc(Cl)c(Cl)c4)cc3)c2)cc1				210	
O=C(O)C(=O)c1ccc(OCc2ccc(COc3ccc(C(=O)C(=O)O)cc3)c(C(=O)Nc3ccc(Oc4ccc(-c5ccccc5)cc4)cc3)c2)cc1	220	6500	21000	30	
O=C(O)C(=O)c1ccc(OCc2ccc(COc3ccc(C(=O)C(=O)O)cc3)c(C(=O)Nc3ccc(Oc4ccc(F)cc4F)cc3)c2)cc1				910	
CC(C)c1ccc(Oc2ccc(NC(=O)c3cc(COc4ccc(C(=O)C(=O)O)cc4)ccc3COc3ccc(C(=O)C(=O)O)cc3)cc2)cc1				800	
N#Cc1ccc(Oc2ccc(NC(=O)c3cc(COc4ccc(C(=O)C(=O)O)cc4)ccc3COc3ccc(C(=O)C(=O)O)cc3)cc2)cc1				1300	
O=C(O)C(=O)c1ccc(OCc2ccc(COc3ccc(C(=O)C(=O)O)cc3)c(C(=O)Nc3cccc(OCc4ccccc4)c3)c2)cc1				100	
Cc1ccc(Oc2ccc(NC(=O)c3cc(COc4ccc(C(=O)C(=O)O)cc4)ccc3COc3ccc(C(=O)C(=O)O)cc3)cc2)cc1				190	

Reference: ChEMBL document CHEMBL1240524, “A focused library of protein tyrosine phosphatase inhibitors” (J Med Chem, 2010)
